H69AR inhibit: blocks growth of human H69AR lung tumor cells | 85,000 tested, 6% active | H69AR lung tumor viability, ATP luminescence, 72 h; stronger effect = lower value | viability, % at 10 µM | AID 598;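 active = viability at or below 40%; inactive = viability above 40%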;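 note: multidrug resistant small cell line overexpressing MRP-1 efflux transporter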
HCT116 PTEN-null: suppresses growth of cells with PTEN deletion. 140,000 tested, 1.2% active. viability, % at 10 µM. HCT116 PTEN-null viability, CellTiter-Glo, 60 h; stronger effect = lower value. AID 827;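 active = viability at or below a set limit, 4 SD under the median of all tested compounds, cut at about 3.7% in these data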;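 note: PTEN knockout HCT116 line with beta catenin targeted HCT116 as companion control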
bCat KO growth: beta-catenin-lacking colon tumor cell growth suppression; HCT116 beta-catenin knockout viability, CellTiter-Glo, 60 h; stronger effect = lower value; viability, % at 10 µM; 140,000 tested, 1.5% active;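 active = viability at or under a set limit, the compound median less 4 SD, cut at about 6% in these data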
Fibroblast inh: blocks proliferation of human lung fibroblasts; AID 719; 85,000 tested, 1.1% active; LL 47 human lung fibroblast viability, ATP luminescence; stronger effect = lower value; viability, % at 10 µM;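 active = viability at or below 50% in the single dose screen; inactive = viability above 50%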;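 note: compound exposure lasted 72 h before the ATP readout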
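Test system: LL 47 human lung fibroblasts / Incubation: 72 h compound exposure at 37 °C after overnight plating / Technique: luminescent ATP detection, CellTiter-Glo / Compound dosing: 0.1% DMSO in all compound wells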
HUVEC inhibit: human endothelial cell proliferation inhibition; HUVEC proliferation, CellTiter-Glo luminescence, 72 h; stronger effect = lower value; viability, % at 10 µM (by protocol); 86,000 tested, 1.1% active; AID 648;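 active = viability at or below 30%; inactive = viability above 30%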
A number is an active result; n = inactive; x = no result shown. Many of the other results were omitted from the sample, so hits are more common in it than they were.

SMILES	H69AR inhibit	HCT116 PTEN-null	bCat KO growth	Fibroblast inh	HUVEC inhibit
O=C1CN(C(=O)c2cc3ccccc3oc2=O)C(c2ccc(F)cc2)c2cc(Br)ccc2N1 (centres undefined)	x	n	n	x	x
O=C(Nc1ccc2nc(-c3cccnc3)[nH]c2c1)c1ccccc1F	34.1	n	n	n	n
Cc1cc(C)c(S(=O)(=O)n2nc(C)c(Br)c2C)c(C)c1	x	n	n	x	x
O=C(CCCCn1c(=O)c2ccccc2n(Cc2ccc(F)cc2Cl)c1=O)NCc1ccco1	24.3	n	n	n	n
O=C(c1ccc(O)cc1)c1ccc(Cl)cc1	x	n	n	x	x
O=C(Cn1c(SCC(=O)N2CCCc3ccccc32)nc2ccccc21)N1CCCC1	n	n	n	n	n
CC(NCc1ccc(N(C)C)cc1)C1CC2CCC1C2 (centres undefined)	n	x	n	n	n
CCOC(=O)N1CCN(C(=O)c2ccc(NS(C)(=O)=O)cc2)CC1	n	n	n	n	n
COc1cc(SC#N)ccc1N=Cc1c(C)[nH]n(-c2ccc(C)c(C)c2)c1=O	x	0.3	0.8	x	x
Cc1ccc(C)c(-n2nnnc2Sc2nnnn2-c2ccccc2)c1	2.3	1.8	2.0	24	15
COc1ccc(NS(=O)(=O)c2cc(N/C(=N\S(=O)(=O)c3ccccc3)c3ccc(F)cc3)ccc2Cl)cc1	x	n	n	x	x
O=C(O)/C=C/C(=O)NNC(=O)c1cccc(Br)c1	x	n	n	x	x
CCOC(=O)C1=C(C)N=c2s/c(=C3/C(=O)Nc4ccccc43)c(=O)n2C1c1ccc(C)cc1 (centres undefined)	1.8	n	n	n	3.2
Cc1ccc(N=C2NC(=O)CS2)cc1	n	n	n	n	n
CCOC(=O)c1cnc(-n2nc(C)cc2C)nc1Nc1ccc(N(C)C)cc1	3.0	n	n	30.0	n
CC(C)(C)C(=O)n1nc(-c2ccccc2)oc1=O	x	n	n	x	x
CC1C/C(=N\Nc2ccc(S(N)(=O)=O)cc2[N+](=O)[O-])CC(C)(C)C1 (centres undefined)	x	n	n	x	x
Cc1nc2c(C(=O)NCCC(C)C)c[nH]n2c(=O)c1Cl	x	n	n	x	x
Fc1ccc(-c2cc3nc(-c4ccccc4)cc(N4CCN(CCN5CCOCC5)CC4)n3n2)cc1	26	1.6	1.7	n	n
COc1cc(CC(NC(C)=O)C(=O)NC2CCN(c3c(Cc4ccccc4)c(C)nc4ncnn34)CC2)cc(OC)c1 (centres undefined)	x	n	n	x	x
Cc1onc(-c2ccccc2)c1C(=O)Nc1ccccc1N1CCOCC1	31	n	n	n	n
COc1cc(C(=O)NCc2ccc(-c3nc4ccccc4o3)cc2)cc(OC)c1OC	n	n	n	45	n
COc1ccc2c(c1)c(=O)oc1cc3occ(C(C)(C)C)c3cc12	12.8	n	n	n	n
Cc1cccc(-c2cc3c(nn2)-c2ccccc2C3=O)c1	19	n	n	n	n
COc1ccc(OC)c(/C=N/N(C)c2ccccc2)c1	n	n	n	n	n
SMILES	H69AR inhibit	HCT116 PTEN-null	bCat KO growth	Fibroblast inh	HUVEC inhibit
CCOC(=O)c1c(CN2CCN(CCO)CC2)n(C)c2cc(Br)c(OC)cc12	16.5	n	n	n	n
O=C(N=Nc1c(O)[nH]c2ccc(Br)cc12)c1cc(-c2cccc3ccccc23)n[nH]1	x	n	n	x	x
CCN(CC)S(=O)(=O)c1ccc(NS(=O)(=O)CC23CCC(CC2=O)C3(C)C)cc1 (centres undefined)	x	n	n	x	x
Cc1ccc(NC(=O)ON=C2CCCC2)cc1	x	n	n	x	x
CC(C)C(NC(=O)c1ccc(F)cc1)C(=O)OCC(=O)N1CC(=O)Nc2ccccc21 (centres undefined)	x	n	n	x	x
COc1ccccc1NC(=O)N(Cc1ccc2c(c1)OCO2)Cc1nc2ccccc2c(=O)[nH]1	9.4	n	n	n	n
CCN(CC)c1ccc2c(c1)oc(=O)c1c(Cl)cc(=O)oc12	1.9	2.0	3.0	11.0	n
Cc1ccc(-n2[nH]c(C)c(/C=N/c3ccccn3)c2=O)cc1	n	n	n	x	n
FC(F)Sc1ccc(NC(=S)NC2CCCCC2)cc1	18	n	n	n	n
O=c1[nH]c(=O)n(Cc2ccco2)c2c1C(C(F)(F)F)(C(F)(F)F)N=C(CCC1CCCCC1)N2	9.5	n	n	n	n
C=CCn1c(SCC(=O)c2ccc(O)c(O)c2)nnc1-c1ccccc1OC	20	n	n	n	n
COc1ccc(Oc2ccc(/C=C/C(=O)c3ccc(O)cc3)cc2[N+](=O)[O-])cc1	x	1.3	1.4	x	x
O=C(/C(=C/O)N=Nc1ccc(Cl)cc1)c1ccncc1	x	0.8	0.6	x	x
Cc1cc(-c2csc(N)n2)c(C)n1CCc1ccccc1	39.5	n	n	n	n
CC(C)CC(=O)NC(=S)Nc1ccc(S(=O)(=O)Nc2nccs2)cc1	x	n	n	x	x
N#Cc1ccc(C2=NC(C(F)(F)F)(C(F)(F)F)c3c(n(Cc4ccco4)c(=O)[nH]c3=O)N2)cc1	35	n	n	n	n
O=C(Nc1ccc(Br)cn1)c1ccc2nccnc2c1	33.9	x	x	n	n
COC(=O)C1=C(C)N(c2ccc(S(N)(=O)=O)cc2)C(=O)C1	x	n	n	x	x
O=C(Nc1nc(-c2cc(Cl)sc2Cl)cs1)c1ccc(Br)s1	x	n	n	x	x
Cc1sc2ncnc(NCCc3ccc(S(N)(=O)=O)cc3)c2c1C	x	n	n	x	x
COc1ccc2c(c1)CCc1c(C(=O)N3CCOCC3)noc1-2	n	n	n	n	n
Cc1csc(Sc2ccc([N+](=O)[O-])cc2C(=O)OCC(=O)NC2CCCC(C)C2C)n1 (centres undefined)	8.4	n	n	n	n
CCC(C)(C(=O)NC1CCCC1)N(Cc1cccs1)C(=O)c1ccc2c(c1)OCO2 (centres undefined)	x	n	n	x	x
CC1CC(C)(C)CC2(C1)NC(=O)N(CC(=O)NC1CCCc3ccccc31)C2=O (centres undefined)	x	n	n	x	x
Cc1ccc(OCC(=O)N/N=C/c2c[nH]c3ccccc23)c([N+](=O)[O-])c1	x	n	n	x	x
CCOC(=O)c1sc(NC(=O)c2c(C)noc2C)c(C(=O)OCC)c1C	38	x	x	n	n
Cc1cc(/C=C2\SC(=Nc3ccc(F)cc3)NC2=O)c(C)n1-c1ccc(S(N)(=O)=O)cc1	x	2.8	n	x	x
Cc1[nH]n2c(=O)cc(C(C)(C)C)nc2c1-c1ccccc1	35.8	n	n	n	n
COc1ccc([N+](=O)[O-])cc1NC(=O)c1ccc(CN(c2ccccc2)S(C)(=O)=O)cc1	x	n	n	x	x

Compound activity: PubChem, SRMLSC
